Experiment [1] has as its target T1, HER2-TK (Homo sapiens, UniProt P04626). The experiment can be described thus: SPR kinetic analysis of binding to immobilized HER2-TK.
For experiment [2], the system named is SKOV3 (HER2-positive cell). The experiment can be described thus: MTT cell viability assay, SKOV3. In kind it is cell-based, human. As to conditions: read-out: cell inhibition IC50 SKOV3 (HER2-positive cell), 72 h, mean ± SD. An outline of the steps:
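SKOV3 cells grown in DMEM at 37 °C, 5% CO2, seeded at 1 × 10^4 cells/well and left 16 h. Test compound from DMSO stock (final DMSO ≤1%) was added in complete medium, 2-fold dilutions from 100 μM, for 72 h. MTT added for 3 h at 37 °C, formazan dissolved in DMSO, read at 550/590 nm. Triplicate; IC50 by nonlinear regression.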

Experiment [3] addresses T1, HER2-TK. The experiment is described as follows: HER2-TK inhibitory activity assay. Type of experiment: biochemical.
Setting [4] is: SPR, PBS pH 7.4 with 5% DMSO, mean ± SD.

Each structure is given as a SMILES string. Like-named read-outs stand apart in the source and are kept apart here.

The source of these data is article PMC11840771 (ACS Omega, 2025).

T1 sequence (P04626 676-1255 limits assumed): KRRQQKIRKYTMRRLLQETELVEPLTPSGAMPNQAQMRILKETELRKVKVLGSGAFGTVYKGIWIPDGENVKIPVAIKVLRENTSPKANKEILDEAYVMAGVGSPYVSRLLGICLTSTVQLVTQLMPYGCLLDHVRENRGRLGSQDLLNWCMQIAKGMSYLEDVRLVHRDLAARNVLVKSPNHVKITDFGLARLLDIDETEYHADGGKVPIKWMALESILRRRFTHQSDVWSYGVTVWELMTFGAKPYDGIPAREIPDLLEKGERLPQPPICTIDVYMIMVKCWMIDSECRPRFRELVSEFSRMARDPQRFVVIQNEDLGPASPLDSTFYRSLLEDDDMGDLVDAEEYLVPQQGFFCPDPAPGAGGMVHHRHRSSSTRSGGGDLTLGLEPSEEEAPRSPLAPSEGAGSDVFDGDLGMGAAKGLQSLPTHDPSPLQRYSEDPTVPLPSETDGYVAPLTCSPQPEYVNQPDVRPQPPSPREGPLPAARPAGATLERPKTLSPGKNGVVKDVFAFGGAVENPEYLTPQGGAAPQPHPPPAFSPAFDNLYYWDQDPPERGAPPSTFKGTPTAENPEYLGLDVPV

For the compound `CN(C)C/C=C/C(=O)Nc1cc2c(Nc3ccc(F)c(Cl)c3)ncnc2cc1O[C@H]1CCOC1` [Afatinib, reference compound], the kd at HER2-TK [1] (setting [4]) was 9.95 ± 0.16 10^–3/s. Moreover, the IC50 in experiment [2] amounted to 8.4 ± 0.9 µM.
Turning to `C=C(C)[C@@H]1CCC(C)=C[C@H]1c1c(O)cc(CCCCC)cc1O` [CBD, cannabidiol], the Kd at HER2-TK [1] was determined as 6.16 ± 0.25 µM. Besides, the kd on HER2-TK [1] (setting [4]) is given as 6.33 ± 0.06 10^–3/s. Moreover, the IC50 came out at 0.038 ± 0.002 µM at HER2-TK [3] and 13.8 ± 1.7 µM in experiment [2].
`CCCCCc1cc(O)c(C/C=C(\C)CCC=C(C)C)c(O)c1` [CBG, cannabigerol] registered a Kd at HER2-TK [1] of 17.1 ± 0.8 µM. In addition, at HER2-TK [1] (setting [4]), the ka is listed as 2.21 ± 0.11 10^2/(M·s) and the kd is 3.77 ± 0.02 10^–3/s. Besides, on HER2-TK [1] (read-out: association rate constant (ka)), the kon is 221 M⁻¹ s⁻¹. Further, the IC50 against HER2-TK [3] was found to be 0.0247 ± 0.0026 µM. Moreover, the IC50 in experiment [2] turned out to be 16.6 ± 1 µM.
As to `CCCCCc1cc(O)c2c(c1)OC(C)(C)c1ccc(C)cc1-2` [CBN, cannabinol], binding on HER2-TK [1] was characterised by a dissociation constant (Kd) of 26 ± 2.97 µM. Also, the kd at HER2-TK [1] (SPR) is 3.14 × 10^–3 s^–1; on HER2-TK [1] (setting [4]), 3.14 ± 0.09 10^–3/s. In addition, the kon at HER2-TK [1] (pH 7.4, read-out: ka) came out at 122 ± 11 M⁻¹ s⁻¹. The midpoint of inhibition against HER2-TK [3], the IC50, lay at 0.0874 ± 0.0017 µM.
In the case of `CS(=O)(=O)CCNCc1ccc(-c2ccc3ncnc(Nc4ccc(OCc5cccc(F)c5)c(Cl)c4)c3c2)o1` [Lapatinib, reference compound], in experiment [2], the IC50 worked out at 8 ± 1.4 µM.
